Data as given in ChEMBL document CHEMBL1255289, “In vitro antifungal activities of isavuconazole (BAL4815), voriconazole, and fluconazole against 1,007 isolates of zygomycete, Candida, Aspergillus, Fusarium, and Scedosporium species” (2008).
In brackets after ≈: the same amount, converted by molar mass.

How the values were obtained:
[1] = system: Lomentospora prolificans; test: Antifungal activity against Scedosporium prolificans isolates by Etest; format: functional
Summary of the method: (§1)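 Etest on RPMI agar with 2% glucose, swab-inoculated with the microdilution spore or yeast suspension taken before its 50-fold dilution. Plates were incubated at 35°C and read at 48 h. The MIC was the ellipse–scale intercept, raised to the next twofold dilution step.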

[2] = system: Candida parapsilosis; test: Antifungal activity against Candida parapsilosis isolates after 48 hrs by CLSI M27-A2 procedure based assay; format: functional
Summary of the method: (§2)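 Candida isolates tested by CLSI M27-A2 broth microdilution at final 0.015–16 µg/ml, or 0.125–128 µg/ml for the comparator azole. Incubation was at 35°C with a visual read at 48 h. MIC-2 was the lowest concentration giving a prominent turbidity drop, about 50% growth inhibition.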

[3] = system: Fusarium; test: Antifungal activity against Fusarium sp. isolates assessed as lowest compound concentration that produced complete inhibition of microbial growth by CLSI M38-A procedure based assay
[4] = system: Syncephalastrum; test: Antifungal activity against Syncephalastrum isolates assessed as lowest compound concentration that produced complete inhibition of microbial growth after 24 hrs by CLSI M38-A procedure based assay; format: functional
Summary of the method: (§3)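 Zygomycete isolates subcultured on potato dextrose or Sabouraud agar, then tested by CLSI M38-A broth microdilution. Drugs were serially diluted in plates at final 0.015–16 µg/ml and incubated at 35°C. Plates were read by eye at 24 h. MIC-0 was the lowest concentration giving complete growth inhibition.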

[5] = system: Fusarium; test: Antifungal activity against Fusarium sp. isolates by Etest; format: functional; summary of the method: as §1
[6] = system: Candida tropicalis; test: Antifungal activity against Candida tropicalis isolates after 48 hrs by CLSI M27-A2 procedure based assay; format: functional; summary of the method: as §2
[7] = system: Pichia kudriavzevii; test: Antifungal activity against Candida krusei isolates after 48 hrs by CLSI M27-A2 procedure based assay; format: functional; summary of the method: as §2
[8] = system: Aspergillus sp.; test: Antifungal activity against Aspergillus sp. isolates by Etest; format: functional; summary of the method: as §1
[9] = system: Candida albicans; test: Antifungal activity against Candida albicans isolates by Etest; format: functional; summary of the method: as §1
[10] = system: Mucor; test: Antifungal activity against Mucor isolates by Etest; format: functional
Summary of the method: (§4)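 Etest. The spore inoculum used for microdilution, taken before the 50-fold dilution, was swabbed onto RPMI agar with 2% glucose, strips applied, and plates held at 35°C and read at 24 h. The MIC was where the inhibition ellipse met the strip scale, rounded up to the next twofold dilution.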

[11] = system: Pichia kudriavzevii; test: Antifungal activity against Candida krusei isolates by Etest; format: functional; summary of the method: as §1
[12] = system: Aspergillus niger; test: Antifungal activity against Aspergillus niger isolates after 48 hrs by CLSI M38-A procedure based assay; format: functional
Summary of the method: (§5)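 Aspergillus isolates tested by CLSI M38-A broth microdilution at final 0.015–16 µg/ml and 35°C. Plates were read macroscopically at 48 h. The MIC was the lowest concentration producing complete inhibition of growth (MIC-0).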

[13] = system: Rhizopus; test: Antifungal activity against Rhizopus isolates by Etest; format: functional; summary of the method: as §4
[14] = system: Scedosporium apiospermum; test: Antifungal activity against Scedosporium apiospermum isolates assessed as lowest compound concentration that produced slight growth or approximately 25% of that of growth control after 24 hrs by CLSI M38-A procedure based assay; format: functional
[15] = system: Cunninghamella; test: Antifungal activity against Cunninghamella isolates assessed as lowest compound concentration that produced slight growth or approximately 25% of that of growth control after 24 hrs by CLSI M38-A procedure based assay; format: functional
Summary of the method: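 Clinical isolates were kept at –70°C as spore suspensions in sterile water and subcultured on potato dextrose or Sabouraud agar before testing. Broth microdilution used DMSO stocks in trays stored at –70°C, with final drug 0.015–16 µg/ml.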

[16] = system: Rhizopus; test: Antifungal activity against Rhizopus isolates assessed as lowest compound concentration that produced slight growth or approximately 25% of that of growth control after 24 hrs by CLSI M38-A procedure based assay; format: functional
Summary of the method: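 Rhizopus isolates tested by CLSI M38-A broth microdilution at final 0.015–16 µg/ml, 35°C, read by eye at 24 h.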

[17] = system: Cunninghamella; test: Antifungal activity against Cunninghamella isolates by Etest; format: functional; summary of the method: as §4
[18] = system: Lomentospora prolificans; test: Antifungal activity against Scedosporium prolificans isolates assessed as lowest compound concentration that produced slight growth or approximately 25% of that of growth control after 24 hrs by CLSI M38-A procedure based assay; format: functional
[19] = system: Cunninghamella; test: Antifungal activity against Cunninghamella isolates assessed as lowest compound concentration that produced complete inhibition of microbial growth after 24 hrs by CLSI M38-A procedure based assay; format: functional; summary of the method: as §3
[20] = system: Candida parapsilosis; test: Antifungal activity against Candida parapsilosis isolates by Etest; format: functional; conditions: Lodderomyces parapsilosis; summary of the method: as §1
[21] = system: Candida; test: Antifungal activity against Candida sp. isolates by Etest; format: functional; summary of the method: as §1
[22] = system: Aspergillus fumigatus; test: Antifungal activity against Aspergillus fumigatus isolates by Etest; format: functional; summary of the method: as §1
[23] = system: Aspergillus flavus; test: Antifungal activity against Aspergillus flavus isolates by Etest; format: functional; summary of the method: as §1
[24] = system: Aspergillus flavus; test: Antifungal activity against Aspergillus flavus isolates after 48 hrs by CLSI M38-A procedure based assay; format: functional; summary of the method: as §5
[25] = system: Syncephalastrum; test: Antifungal activity against Syncephalastrum isolates by Etest; format: functional; summary of the method: as §4
[26] = system: Candida; test: Antifungal activity against Candida sp. isolates after 48 hrs by CLSI M27-A2 procedure based assay; format: functional
Summary of the method: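 Candida isolates were stored at –70°C as yeast suspensions and subcultured on potato dextrose or Sabouraud agar before use. Broth microdilution used DMSO drug stocks, with final well concentrations of 0.015–16 or 0.125–128 µg/ml depending on the azole. Plates were incubated at 35°C and read macroscopically at 48 h. MIC-2 was the lowest concentration giving a prominent turbidity decrease (~50% growth inhibition).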

[27] = system: Aspergillus fumigatus; test: Antifungal activity against Aspergillus fumigatus isolates after 48 hrs by CLSI M38-A procedure based assay; format: functional; summary of the method: as §5
[28] = Lodderomyces parapsilosis, 48 h

`C[C@@H](c1nc(-c2ccc(C#N)cc2)cs1)[C@](O)(Cn1cncn1)c1cc(F)ccc1F` [ISAVUCONAZOLE] was tested. Which MIC50 [1] did it give?
Its MIC50 is greater than 32 µg/mL.

And the MIC90 [1]?
Its MIC90 is greater than 32 µg/mL.

What about the MFC50 [2] of the same compound?
Its MFC50 is 4 µg/mL (≈ 9.14 µM).

What about the MFC90 [2] of the same compound?
Its MFC90 is 16 µg/mL (≈ 36.6 µM).

And the MFC [2, 28]?
Its MFC is 0.03 µg/mL (≈ 0.0686 µM).

And the MIC [2, 28]?
The MIC was less than 0.015 µg/mL.

What about the MIC50 [2, 28] of the same compound?
Its MIC50 is less than 0.015 µg/mL.

What about the MIC90 [2, 28] of the same compound?
The MIC90 was 0.03 µg/mL (≈ 0.0686 µM).

What about the MFC90 [3] of the same compound?
Its MFC90 is greater than 16 µg/mL.

What about the MFC [4] of the same compound?
Its MFC is 1 µg/mL (≈ 2.29 µM).

What about the MIC [4] of the same compound?
Its MIC is 0.25 µg/mL (≈ 0.571 µM).

What about the MIC [5] of the same compound?
The MIC was 0.38 µg/mL (≈ 0.869 µM).

And the MIC50 [5]?
Its MIC50 is greater than 32 µg/mL.

And the MIC90 [5]?
The MIC90 was greater than 32 µg/mL.

What about the MFC50 [6] of the same compound?
The MFC50 was greater than 16 µg/mL.

What about the MFC90 [6] of the same compound?
The MFC90 was greater than 16 µg/mL.

And the MFC ([6]; Candida tropicalis, 48 h)?
Its MFC is 2 µg/mL (≈ 4.57 µM).

What about the MIC ([6]; Candida tropicalis, 48 h) of the same compound?
Its MIC is less than 0.015 µg/mL.

What about the MIC50 ([6]; Candida tropicalis, 48 h) of the same compound?
Its MIC50 is less than 0.015 µg/mL.

What about the MIC90 ([6]; Candida tropicalis, 48 h) of the same compound?
The MIC90 was 0.06 µg/mL (≈ 0.137 µM).

And the MFC [7]?
The MFC was 0.5 µg/mL (≈ 1.14 µM).

And the MIC [7]?
Its MIC is 0.125 µg/mL (≈ 0.286 µM).

What about the MIC [8] of the same compound?
The MIC was 0.02 µg/mL (≈ 0.0457 µM).

And the MIC50 [9]?
The MIC50 was 0.004 µg/mL (≈ 0.00914 µM).

What about the MIC90 [9] of the same compound?
Its MIC90 is 0.015 µg/mL (≈ 0.0343 µM).

And the MIC [10]?
The MIC was 0.19 µg/mL (≈ 0.434 µM).

What about the MIC50 [10] of the same compound?
The MIC50 was 2 µg/mL (≈ 4.57 µM).

What about the MIC90 [10] of the same compound?
Its MIC90 is greater than 32 µg/mL.

And the MIC [11]?
The MIC was 0.012 µg/mL (≈ 0.0274 µM).

And the MFC50 [12]?
The MFC50 was 1 µg/mL (≈ 2.29 µM).

And the MFC90 [12]?
Its MFC90 is 2 µg/mL (≈ 4.57 µM).

And the MFC ([12]; Aspergillus niger, 48 h)?
The MFC was 0.25 µg/mL (≈ 0.571 µM).

What about the MIC50 ([12]; Aspergillus niger, 48 h) of the same compound?
The MIC50 was 1 µg/mL (≈ 2.29 µM).

And the MIC90 ([12]; Aspergillus niger, 48 h)?
Its MIC90 is 2 µg/mL (≈ 4.57 µM).

What about the MIC50 [13] of the same compound?
Its MIC50 is 1 µg/mL (≈ 2.29 µM).

And the MIC90 [13]?
Its MIC90 is greater than 32 µg/mL.

What about the MIC50 [14] of the same compound?
The MIC50 was 1 µg/mL (≈ 2.29 µM).

What about the MIC90 [14] of the same compound?
The MIC90 was 2 µg/mL (≈ 4.57 µM).

What about the MIC [15] of the same compound?
Its MIC is 0.5 µg/mL (≈ 1.14 µM).

What about the MIC [16] of the same compound?
The MIC was 0.5 µg/mL (≈ 1.14 µM).

What about the MIC50 [16] of the same compound?
Its MIC50 is 0.5 µg/mL (≈ 1.14 µM).

And the MIC90 [16]?
Its MIC90 is 4 µg/mL (≈ 9.14 µM).

And the MIC [17]?
Its MIC is 0.38 µg/mL (≈ 0.869 µM).

And the MIC [18]?
Its MIC is 4 µg/mL (≈ 9.14 µM).

What about the MFC [19] of the same compound?
The MFC was 16 µg/mL (≈ 36.6 µM).

And the MIC [19]?
The MIC was 2 µg/mL (≈ 4.57 µM).

What about the MIC50 [20] of the same compound?
Its MIC50 is 0.004 µg/mL (≈ 0.00914 µM).

What about the MIC90 [20] of the same compound?
The MIC90 was 0.023 µg/mL (≈ 0.0526 µM).

And the MIC [21]?
The MIC was 0.004 µg/mL (≈ 0.00914 µM).

What about the MIC [22] of the same compound?
The MIC was 0.047 µg/mL (≈ 0.107 µM).

And the MIC50 [22]?
Its MIC50 is 0.25 µg/mL (≈ 0.571 µM).

What about the MIC90 [22] of the same compound?
Its MIC90 is 0.5 µg/mL (≈ 1.14 µM).

What about the MIC [23] of the same compound?
Its MIC is 0.016 µg/mL (≈ 0.0366 µM).

What about the MIC50 [23] of the same compound?
Its MIC50 is 0.38 µg/mL (≈ 0.869 µM).

And the MIC90 [23]?
The MIC90 was 0.5 µg/mL (≈ 1.14 µM).

What about the MFC50 [24] of the same compound?
The MFC50 was 1 µg/mL (≈ 2.29 µM).

And the MFC90 [24]?
The MFC90 was 1 µg/mL (≈ 2.29 µM).

And the MFC ([24]; Aspergillus flavus, 48 h)?
Its MFC is 0.5 µg/mL (≈ 1.14 µM).

And the MIC50 ([24]; Aspergillus flavus, 48 h)?
The MIC50 was 1 µg/mL (≈ 2.29 µM).

What about the MIC90 ([24]; Aspergillus flavus, 48 h) of the same compound?
Its MIC90 is 1 µg/mL (≈ 2.29 µM).

What about the MIC [25] of the same compound?
Its MIC is 0.25 µg/mL (≈ 0.571 µM).

What about the MFC [26] of the same compound?
Its MFC is 0.003 µg/mL (≈ 0.00686 µM).

What about the MIC [26] of the same compound?
Its MIC is greater than 0.015 µg/mL.

And the MFC50 [27]?
The MFC50 was 1 µg/mL (≈ 2.29 µM).

What about the MFC90 [27] of the same compound?
The MFC90 was 1 µg/mL (≈ 2.29 µM).

And the MFC ([27]; Aspergillus fumigatus, 48 h)?
The MFC was 0.125 µg/mL (≈ 0.286 µM).

And the MIC50 ([27]; Aspergillus fumigatus, 48 h)?
Its MIC50 is 1 µg/mL (≈ 2.29 µM).

And the MIC90 ([27]; Aspergillus fumigatus, 48 h)?
The MIC90 was 1 µg/mL (≈ 2.29 µM).
